These results are taken from the RNAGym collection of RNA variant scans (doi:10.1126/science.aae0568).

This sample holds only a part of the variants without activity.

Sequences and labels used below:
B1: tRNA (parent)
chain: GUUCCGUUGGCGUAAUGGUAACGCGUCUCCCUCCUAAGGAGAAGACUGCGGGUUCGAGUCCCGUACGGAACG

Variants of B1 are the subject of this data set. The data set is described as follows: yeast fitness relative to wild type (ratio to wild type); higher = fitter; tRNA-Arg(CCU), competitive growth, 37 C, YPD. In short, it runs like this: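 Start and end populations of a pooled competition were compared by 100-nucleotide paired-end sequencing of gene amplicons. The Saccharomyces cerevisiae strains carried tRNA-Arg(CCU) gene variants at the native genomic locus, synthesised with a 3% per-site mutation rate at 69 sites, and competed in YPD at 37°C for 24 hours in six parallel replicates. Darwinian fitness relative to wild type was based on the change in genotype frequencies. Genotypes required ≥ 100 starting reads, and estimates < 0.5 were set to 0.5.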
As to U2C C24G C30U C62U, the yeast fitness is not above 0.5. In the case of U2C A21U A40C G56C, the yeast fitness is 0.66. With U2C C5A A65U the figure was 0.668; with U2C A37U A43U, 0.568; with U2C C5G C27U A45G U53C, not above 0.5.

With U2C A20U C61A G67A, the yeast fitness is not above 0.5. With U2C A43U the figure was 0.989.

As for U2C C31G U35A G63A, the yeast fitness is not above 0.5. Under U2C G23A C31G G58A stands not above 0.5; under U2C G38A C60G, 0.558; under U2C C62U G68C A69G, not above 0.5.

On to U2C C5A C46U, for which the yeast fitness amounted to 0.591.

Take U2C A37G G68C: the yeast fitness is not above 0.5. As to U2C G63C G68C, the yeast fitness worked out at 0.572.

As to U2C A42G C55U, the yeast fitness was not above 0.5.

With U2C C4G C27G U32A U35C C49A U59C, the yeast fitness is not above 0.5. Regarding U2C A40U U54A, the yeast fitness was not above 0.5. For U2C G6A, the yeast fitness was found to be 0.998. Take U2C A37U U53A G63A: the yeast fitness was not above 0.5. With U2C U3A C24A C27U A42G G56C C66U the figure was not above 0.5. Under U2C G17C G23A G52A C61U stands not above 0.5; under U2C G25A A69U, 0.711. As for U2C C5A C30G, the yeast fitness is not above 0.5.

Consider U2C C4A C11U C60A C62U, for which the yeast fitness was not above 0.5. Turning to U2C C27A A65G, the yeast fitness was 0.632.

With U2C G18C C30U C61G, the yeast fitness is not above 0.5. With U2C A43U G50A U54G C62U the figure was not above 0.5; with U2C G10C C31U A43G, 0.525; with U2C G10A, 0.803. Under U2C C4G stands 0.965; under U2C C4A, 0.877; under U2C G51A C62G C66U, not above 0.5. Under U2C A37G G38C C49U G52C A57C A65C stands not above 0.5; under U2C C30U A36C A45U G50C, not above 0.5; under U2C C4G G6C G18A C24U C27A U35C G41A U47C, not above 0.5. For the variant U2C G12C C34A A40C, the yeast fitness was not above 0.5. Under U2C C11A C31U C33U A42C stands 0.527. Take U2C G12A A15G C62U: the yeast fitness was not above 0.5.

Consider U2C A37G A40G A45U, for which the yeast fitness is not above 0.5. With U2C C24G A36G A42U A45U, the yeast fitness was not above 0.5. Under U2C C27A G41A C49A U53C U54C U64C stands not above 0.5; under U2C G18A C24A U28A U32C, not above 0.5.

Turning to U2C C29U C34U A57C U64C, the yeast fitness is not above 0.5.

As to U2C C4U G48A, the yeast fitness is 0.538.

Turning to U2C G18A U28C A42C, the yeast fitness is not above 0.5.

Turning to U2C C5G U59A, the yeast fitness was 0.613. On to U2C C11G C46A A57U, for which the yeast fitness is not above 0.5.

Consider U2C A42G C61G, for which the yeast fitness was not above 0.5.

For U2C C22G A37C A45U G67A, the yeast fitness is not above 0.5.

Take U2C C66A A69C: the yeast fitness is not above 0.5. U2C C31G G58A: the yeast fitness was not above 0.5. With U2C C24U C31U C46A U59A C61A the figure was not above 0.5; with U2C C27U A69C, 0.729. With U2C C49G G58A the figure was not above 0.5; with U2C C24U U26A U28G U54G, not above 0.5. With U2C C27A C31G, the yeast fitness amounted to 0.557. Under U2C G10C A36C stands 0.587.

Regarding U2C G68A, the yeast fitness was determined as 0.762. With U2C G68C, the yeast fitness was found to be 0.963.

Regarding U2C C11A A14C C22U A45U, the yeast fitness is not above 0.5. Under U2C C29U C62U A70U stands not above 0.5; under U2C A21U U32A A40C G56C, not above 0.5. Take U2C C11U G12A A15G U54C C66U G68C A69U: the yeast fitness was not above 0.5.

Turning to U2C G9C U13C G68C, the yeast fitness was not above 0.5. Under U2C U8A A36U stands not above 0.5; under U2C C24U C29U C30A A69U, not above 0.5.

As for U2C U3C C5U C34U, the yeast fitness was not above 0.5.

For the variant U2C G39A, the yeast fitness amounted to 0.884. Under U2C C11G C46A A70C stands not above 0.5; under U2C C5G G44A C46A G52A C66U, not above 0.5; under U2C A21U U35A G41C U47A G67C, not above 0.5.

For the variant U2C G18C, the yeast fitness amounted to 0.723. With U2C G18A the figure was 0.806. Consider U2C C31G U35A A69U, for which the yeast fitness is not above 0.5.

As to U2C U7A G68A, the yeast fitness was not above 0.5. For U2C G23C C33A G50C G58C A70G, the yeast fitness is not above 0.5.

For U2C G10A C46G G50A, the yeast fitness is not above 0.5. With U2C A40G A45C the figure was not above 0.5; with U2C A42G A45C C61G, not above 0.5; with U2C G10A C49A A65U, not above 0.5. With U2C C61A, the yeast fitness was found to be 0.783. With U2C C61G, the yeast fitness came to 0.553.

U2C C24G U26G C34A A36C: the yeast fitness was not above 0.5.

On to U2C G38A A70G, for which the yeast fitness is 0.541. On to U2C C5G C46U A70G, for which the yeast fitness worked out at 0.994. With U2C G12A A15G C66U the figure was 0.577.

In the case of U2C C5G A37G G48A, the yeast fitness is not above 0.5.

Consider U2C G63C C66U, for which the yeast fitness is not above 0.5. Under U2C C22A stands 0.927. Consider U2C C27G C31G A69U, for which the yeast fitness was not above 0.5. With U2C C5G C46U U54G A65C the figure was not above 0.5. Take U2C C30G C33A A65C: the yeast fitness was not above 0.5. With U2C C24G A37G G58A G67A, the yeast fitness is not above 0.5.

With U2C G48A G63C, the yeast fitness is 0.953. As to U2C C49G C55U, the yeast fitness was found to be 0.573. Regarding U2C C30U, the yeast fitness came to 0.967. As to U2C C30A, the yeast fitness was determined as 0.89. Consider U2C G18C C55G C61G, for which the yeast fitness is 0.541. Under U2C A70U stands 1.06; under U2C C49U C62U, 0.521. Take U2C G23C C27G A45G G52A C66A: the yeast fitness worked out at 0.534. With U2C A36C G38C C55U C62A the figure was not above 0.5; with U2C G25A A42U A65C G67C, not above 0.5.

On to U2C G25C A70G, for which the yeast fitness came to 0.978. Consider U2C C30G C31G C46G U54A, for which the yeast fitness was not above 0.5.

Regarding U2C U3C C34U C55A, the yeast fitness was not above 0.5. Under U2C C11U A21C U26C A57U stands not above 0.5. Under U2C G50C G51A C55U stands 0.582; under U2C C34U A65U, 0.6; under U2C C5U C27G U28A A43U, not above 0.5. With U2C C55A G56C G67C the figure was not above 0.5; with U2C G23C C31G C33U A42G G50U G52C G58C, not above 0.5. Consider U2C G38A U47A C55G C61U, for which the yeast fitness was not above 0.5. With U2C A40G U59C the figure was 0.587; with U2C G17C G23C G25C U35A A42U A70G, not above 0.5.

U2C C30U C31G: the yeast fitness came out at 0.771. As for U2C C24U U59C, the yeast fitness amounted to 0.537.

On to U2C A43U G48A C61G A70C, for which the yeast fitness was not above 0.5. As for U2C C5U C11G U19A C30U G58A, the yeast fitness was not above 0.5.

On to U2C C5U A15U, for which the yeast fitness turned out to be 0.568. As for U2C G18A C24A U28A U32C A57C G67U, the yeast fitness is not above 0.5. Under U2C A21G C33G U35C U59A A69U stands not above 0.5. With U2C C5A C24A U47A C66G the figure was not above 0.5. Turning to U2C G18C G25C A40C G51A G56A C66G, the yeast fitness is not above 0.5. Under U2C C4U C31A C33U G56C stands not above 0.5; under U2C A43U U47C, 0.749; under U2C G9A U16C, 0.602. U2C C24G: the yeast fitness was 0.946.

U2C A37G C55G U64A: the yeast fitness is not above 0.5. Under U2C C27A stands 0.749; under U2C U3C C34U A65G, not above 0.5; under U2C C60A, 0.66.

U2C A40U G58C: the yeast fitness was 0.705. U2C C31G C62A: the yeast fitness is 0.532. Under U2C C55G stands 0.583; under U2C C24G A42U, not above 0.5; under U2C C24G C49U, not above 0.5. Regarding U2C G56A, the yeast fitness was 1.02. Under U2C A65U G67A stands 0.698. For the variant U2C C5G A45C A69U, the yeast fitness came to 0.549. Under U2C C22A C29A G51C stands 0.596. In the case of U2C G10C C24A C31U A36C G48A, the yeast fitness is not above 0.5. As to U2C C46U G50A, the yeast fitness worked out at 0.737. Under U2C C11G C24A C55A stands 0.786; under U2C A45G G68A, not above 0.5.

For U2C G67A A70U, the yeast fitness came to 0.67. Under U2C A42C C66U stands 0.574. With U2C G18C C30U A57C U64C the figure was not above 0.5; with U2C G6A C11U, 0.587; with U2C A65U, 1.05. Turning to U2C A57U, the yeast fitness came to 0.685. With U2C A57C the figure was 0.679; with U2C C34G A45C A57C, not above 0.5. As to U2C A21G G68A, the yeast fitness worked out at 0.864.

U2C C22U A40U: the yeast fitness is 0.574.

Regarding U2C C49A C62U, the yeast fitness is not above 0.5. With U2C C5G C62U the figure was 0.717; with U2C G9A A20G, 1.07; with U2C G50A G68C, 0.556. With U2C G48A A69C the figure was 0.705.

On to U2C C24G C46U A70U, for which the yeast fitness worked out at 0.537.

U2C C5G G9A A15U A69U: the yeast fitness was not above 0.5. As for U2C A37U G48A C61U, the yeast fitness was not above 0.5. As to U2C C4G C22U C30A, the yeast fitness is not above 0.5.

As to U2C G18A C24U A42G G68A, the yeast fitness is not above 0.5. With U2C G17A U19C G50C G56C the figure was not above 0.5; with U2C G10C G51A C60U G67A, not above 0.5.
